# Results: ChEMBL document CHEMBL2157880, “Synthesis, antimycobacterial and antibacterial activity of ciprofloxacin derivatives containing a N-substituted benzyl moiety” (2012)
# Tests used:
# Format in all cases: functional
# Enterococcus faecium [1] = experiment: Antibacterial activity against Enterococcus faecium 10-6 after 18 to 24 hrs by NCCLS method
# Outline: (§1)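 Standard NCCLS (M100-S11) MIC testing against Gram-positive and Gram-negative strains. Plates were incubated at 35 °C for 18–24 h. The MIC was read as the lowest concentration giving complete inhibition of visible bacterial growth.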
# Klebsiella pneumoniae [2] = experiment: Antibacterial activity against Klebsiella pneumoniae 10-3 after 18 to 24 hrs by NCCLS method; outline: as §1
# Staphylococcus aureus [3] = experiment: Antibacterial activity against methicillin-resistant Staphylococcus aureus 10-13 after 18 to 24 hrs by NCCLS method
# Outline: (§2)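 Incubated at 35 °C for 18–24 h under NCCLS (M100-S11) standards. MIC was read as the lowest concentration giving complete inhibition of visible bacterial growth.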
# Staphylococcus aureus [4] = experiment: Antibacterial activity against methicillin-sensitive Staphylococcus aureus 10-13 after 18 to 24 hrs by NCCLS method; outline: as §1
# Escherichia coli [5] = experiment: Antibacterial activity against extended spectrum beta-lactamases producing Escherichia coli 10-2 after 18 to 24 hrs by NCCLS method; outline: as §1
# [6] = test system: Staphylococcus epidermidis; experiment: Antibacterial activity against methicillin-resistant Staphylococcus epidermidis 10-10 after 18 to 24 hrs by NCCLS method; outline: as §2
# Escherichia coli [7] = experiment: Antibacterial activity against extended spectrum beta-lactamases producing Escherichia coli 10-3 after 18 to 24 hrs by NCCLS method; outline: as §1
# Klebsiella pneumoniae [8] = experiment: Antibacterial activity against Klebsiella pneumoniae 10-4 after 18 to 24 hrs by NCCLS method; outline: as §1
# [9] = test system: Staphylococcus epidermidis; experiment: Antibacterial activity against methicillin-resistant Staphylococcus epidermidis 10-13 after 18 to 24 hrs by NCCLS method; outline: as §2
# Enterococcus faecalis [10] = experiment: Antibacterial activity against Enterococcus faecalis 10-7 after 18 to 24 hrs by NCCLS method; outline: as §1
# Enterococcus faecium [11] = experiment: Antibacterial activity against Enterococcus faecium 10-9 after 18 to 24 hrs by NCCLS method; outline: as §1
# Streptococcus pneumoniae [12] = experiment: Antibacterial activity against Streptococcus pneumoniae 10-6 after 18 to 24 hrs by NCCLS method; outline: as §1
# Pseudomonas aeruginosa [13] = experiment: Antibacterial activity against Pseudomonas aeruginosa 10-12 after 18 to 24 hrs by NCCLS method; outline: as §1
# Pseudomonas aeruginosa [14] = experiment: Antibacterial activity against Pseudomonas aeruginosa 10-5 after 18 to 24 hrs by NCCLS method; outline: as §1
# Enterococcus faecalis [15] = experiment: Antibacterial activity against Enterococcus faecalis 10-6 after 18 to 24 hrs by NCCLS method; outline: as §1
# Escherichia coli [16] = experiment: Antibacterial activity against Escherichia coli 10-2 after 18 to 24 hrs by NCCLS method; outline: as §1
# Streptococcus pneumoniae [17] = experiment: Antibacterial activity against Streptococcus pneumoniae 10-1 after 18 to 24 hrs by NCCLS method; outline: as §1
# Pseudomonas aeruginosa [18] = experiment: Antibacterial activity against Pseudomonas aeruginosa 10-18 after 18 to 24 hrs by NCCLS method; outline: as §1
# Staphylococcus aureus [19] = experiment: Antibacterial activity against methicillin-sensitive Staphylococcus aureus 10-14 after 18 to 24 hrs by NCCLS method; outline: as §1
# [20] = test system: Staphylococcus epidermidis; experiment: Antibacterial activity against methicillin-sensitive Staphylococcus epidermidis 10-11 after 18 to 24 hrs by NCCLS method; outline: as §1
# [21] = test system: Staphylococcus epidermidis; experiment: Antibacterial activity against methicillin-sensitive Staphylococcus epidermidis 10-15 after 18 to 24 hrs by NCCLS method; outline: as §2
# Escherichia coli [22] = experiment: Antibacterial activity against Escherichia coli ATCC 25922 after 18 to 24 hrs by NCCLS method; outline: as §1
# Pseudomonas aeruginosa [23] = experiment: Antibacterial activity against Pseudomonas aeruginosa 10-20 after 18 to 24 hrs by NCCLS method; outline: as §1
# Escherichia coli [24] = experiment: Antibacterial activity against Escherichia coli 10-1 after 18 to 24 hrs by NCCLS method; outline: as §1
# Escherichia coli [25] = experiment: Antibacterial activity against extended spectrum beta-lactamases producing Escherichia coli 10-4 after 18 to 24 hrs by NCCLS method; outline: as §1
# Staphylococcus aureus [26] = experiment: Antibacterial activity against methicillin-resistant Staphylococcus aureus 10-11 after 18 to 24 hrs by NCCLS method; outline: as §2
# [27] = test system: Mycobacterium tuberculosis; experiment: Antimycobacterial activity against Mycobacterium tuberculosis H37Rv ATCC 27294 by microplate alamar blue assay
# Outline: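 Microplate Alamar Blue fluorescence assay on strain H37Rv ATCC 27294. MIC was the lowest concentration cutting fluorescence by ≥90% against the mean of replicate bacterium-only controls.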
# Pseudomonas aeruginosa [28] = experiment: Antibacterial activity against Pseudomonas aeruginosa 10-9 after 18 to 24 hrs by NCCLS method; outline: as §1
# Pseudomonas aeruginosa [29] = experiment: Antibacterial activity against Pseudomonas aeruginosa 10-15 after 18 to 24 hrs by NCCLS method; outline: as §1
# Staphylococcus aureus [30] = experiment: Antibacterial activity against methicillin-sensitive Staphylococcus aureus 10-11 after 18 to 24 hrs by NCCLS method; outline: as §1
# Staphylococcus aureus [31] = experiment: Antibacterial activity against Staphylococcus aureus ATCC 2592 after 18 to 24 hrs by NCCLS method; outline: as §1
# Escherichia coli [32] = experiment: Antibacterial activity against Escherichia coli 10-3 after 18 to 24 hrs by NCCLS method; outline: as §1
# Klebsiella pneumoniae [33] = experiment: Antibacterial activity against extended spectrum beta-lactamases producing Klebsiella pneumoniae 10-1 after 18 to 24 hrs by NCCLS method; outline: as §1
# Klebsiella pneumoniae [34] = experiment: Antibacterial activity against Klebsiella pneumoniae 10-2 after 18 to 24 hrs by NCCLS method; outline: as §1
# Klebsiella pneumoniae [35] = experiment: Antibacterial activity against extended spectrum beta-lactamases producing Klebsiella pneumoniae 10-2 after 18 to 24 hrs by NCCLS method; outline: as §1
# Staphylococcus aureus [36] = experiment: Antibacterial activity against methicillin-resistant Staphylococcus aureus 10-15 after 18 to 24 hrs by NCCLS method; outline: as §2
# Klebsiella pneumoniae [37] = experiment: Antibacterial activity against extended spectrum beta-lactamases producing Klebsiella pneumoniae 10-3 after 18 to 24 hrs by NCCLS method; outline: as §1
# Enterococcus faecalis [38] = experiment: Antibacterial activity against Enterococcus faecalis 10-5 after 18 to 24 hrs by NCCLS method; outline: as §1
Structure (SMILES),MIC (Enterococcus faecium [1]),MIC (Klebsiella pneumoniae [2]),MIC (Staphylococcus aureus [3]),MIC (Staphylococcus aureus [4]),MIC (Escherichia coli [5]),MIC [6],MIC (Escherichia coli [7]),MIC (Klebsiella pneumoniae [8]),MIC [9],MIC (Enterococcus faecalis [10]),MIC (Enterococcus faecium [11]),MIC (Streptococcus pneumoniae [12]),MIC (Pseudomonas aeruginosa [13]),MIC (Pseudomonas aeruginosa [14]),MIC (Enterococcus faecalis [15]),MIC (Escherichia coli [16]),MIC (Streptococcus pneumoniae [17]),MIC (Pseudomonas aeruginosa [18]),MIC (Staphylococcus aureus [19]),MIC [20],also measured
COc1ccc(CN2CCN(c3cc4c(cc3F)c(=O)c(C(=O)O)cn4C3CC3)CC2)c(OC)c1OC,8 µg/mL,16 µg/mL,64 µg/mL,0.25 µg/mL,> 128 µg/mL,64 µg/mL,> 128 µg/mL,> 128 µg/mL,64 µg/mL,64 µg/mL,32 µg/mL,64 µg/mL,64 µg/mL,32 µg/mL,> 128 µg/mL,16 µg/mL,8 µg/mL,64 µg/mL,0.125 µg/mL,0.25 µg/mL,MIC [21]: 16 µg/mL; MIC (Escherichia coli [22]): 0.5 µg/mL; MIC (Pseudomonas aeruginosa [23]): 32 µg/mL; MIC (Escherichia coli [24]): > 128 µg/mL; MIC (Escherichia coli [25]): 64 µg/mL; MIC (Staphylococcus aureus [26]): 16 µg/mL; MIC [27]: 16 µg/mL; MIC (Pseudomonas aeruginosa [28]): 32 µg/mL; MIC (Pseudomonas aeruginosa [29]): 32 µg/mL; MIC (Staphylococcus aureus [30]): 0.125 µg/mL; MIC (Staphylococcus aureus [31]): 0.5 µg/mL; MIC (Escherichia coli [32]): 64 µg/mL; MIC (Klebsiella pneumoniae [33]): > 128 µg/mL; MIC (Klebsiella pneumoniae [34]): > 128 µg/mL; MIC (Klebsiella pneumoniae [35]): > 128 µg/mL; MIC (Staphylococcus aureus [36]): 16 µg/mL; MIC (Klebsiella pneumoniae [37]): > 128 µg/mL; MIC (Enterococcus faecalis [38]): 16 µg/mL
COc1cc(CN2CCN(c3cc4c(cc3F)c(=O)c(C(=O)O)cn4C3CC3)CC2)c([N+](=O)[O-])cc1OC,8 µg/mL,8 µg/mL,64 µg/mL,2 µg/mL,> 128 µg/mL,16 µg/mL,> 128 µg/mL,> 128 µg/mL,16 µg/mL,16 µg/mL,64 µg/mL,128 µg/mL,16 µg/mL,8 µg/mL,128 µg/mL,8 µg/mL,8 µg/mL,8 µg/mL,1 µg/mL,2 µg/mL,MIC [21]: 16 µg/mL; MIC (Escherichia coli [22]): 2 µg/mL; MIC (Pseudomonas aeruginosa [23]): 4 µg/mL; MIC (Escherichia coli [24]): > 128 µg/mL; MIC (Escherichia coli [25]): > 128 µg/mL; MIC (Staphylococcus aureus [26]): 64 µg/mL; MIC [27]: > 32 µg/mL; MIC (Pseudomonas aeruginosa [28]): 8 µg/mL; MIC (Pseudomonas aeruginosa [29]): 8 µg/mL; MIC (Staphylococcus aureus [30]): 1 µg/mL; MIC (Staphylococcus aureus [31]): 1 µg/mL; MIC (Escherichia coli [32]): 8 µg/mL; MIC (Klebsiella pneumoniae [33]): > 128 µg/mL; MIC (Klebsiella pneumoniae [34]): > 128 µg/mL; MIC (Klebsiella pneumoniae [35]): > 128 µg/mL; MIC (Staphylococcus aureus [36]): 16 µg/mL; MIC (Klebsiella pneumoniae [37]): > 128 µg/mL; MIC (Enterococcus faecalis [38]): 16 µg/mL
O=C(O)c1cn(C2CC2)c2cc(N3CCN(Cc4ccccc4)CC3)c(F)cc2c1=O,16 µg/mL,16 µg/mL,64 µg/mL,0.25 µg/mL,> 128 µg/mL,16 µg/mL,> 128 µg/mL,> 128 µg/mL,0.5 µg/mL,16 µg/mL,16 µg/mL,16 µg/mL,16 µg/mL,16 µg/mL,16 µg/mL,16 µg/mL,16 µg/mL,8 µg/mL,0.25 µg/mL,32 µg/mL,MIC [21]: 16 µg/mL; MIC (Escherichia coli [22]): 0.25 µg/mL; MIC (Pseudomonas aeruginosa [23]): 16 µg/mL; MIC (Escherichia coli [24]): > 128 µg/mL; MIC (Escherichia coli [25]): 16 µg/mL; MIC (Staphylococcus aureus [26]): 64 µg/mL; MIC [27]: 1 µg/mL; MIC (Pseudomonas aeruginosa [28]): 16 µg/mL; MIC (Pseudomonas aeruginosa [29]): 32 µg/mL; MIC (Staphylococcus aureus [30]): 0.25 µg/mL; MIC (Staphylococcus aureus [31]): 0.25 µg/mL; MIC (Escherichia coli [32]): 16 µg/mL; MIC (Klebsiella pneumoniae [33]): > 128 µg/mL; MIC (Klebsiella pneumoniae [34]): > 128 µg/mL; MIC (Klebsiella pneumoniae [35]): > 128 µg/mL; MIC (Staphylococcus aureus [36]): 16 µg/mL; MIC (Klebsiella pneumoniae [37]): > 128 µg/mL; MIC (Enterococcus faecalis [38]): 16 µg/mL
COc1cc(CN2CCN(c3cc4c(cc3F)c(=O)c(C(=O)O)cn4C3CC3)CC2)cc(OC)c1OC,4 µg/mL,32 µg/mL,128 µg/mL,0.5 µg/mL,> 128 µg/mL,32 µg/mL,> 128 µg/mL,> 128 µg/mL,32 µg/mL,64 µg/mL,32 µg/mL,64 µg/mL,32 µg/mL,32 µg/mL,64 µg/mL,32 µg/mL,4 µg/mL,128 µg/mL,0.25 µg/mL,0.5 µg/mL,MIC [21]: 32 µg/mL; MIC (Escherichia coli [22]): 1 µg/mL; MIC (Pseudomonas aeruginosa [23]): 64 µg/mL; MIC (Escherichia coli [24]): > 128 µg/mL; MIC (Escherichia coli [25]): > 128 µg/mL; MIC (Staphylococcus aureus [26]): 64 µg/mL; MIC [27]: 32 µg/mL; MIC (Pseudomonas aeruginosa [28]): 32 µg/mL; MIC (Pseudomonas aeruginosa [29]): 64 µg/mL; MIC (Staphylococcus aureus [30]): 0.25 µg/mL; MIC (Staphylococcus aureus [31]): 0.25 µg/mL; MIC (Escherichia coli [32]): > 128 µg/mL; MIC (Klebsiella pneumoniae [33]): > 128 µg/mL; MIC (Klebsiella pneumoniae [34]): > 128 µg/mL; MIC (Klebsiella pneumoniae [35]): > 128 µg/mL; MIC (Staphylococcus aureus [36]): 32 µg/mL; MIC (Klebsiella pneumoniae [37]): > 128 µg/mL; MIC (Enterococcus faecalis [38]): 8 µg/mL
